IC50 data for one compound are collected here from PMC8448912 (ChemMedChem, 2021).

What all share (format): cell-based
Experiment [1] relates to MDA-MB-231 (Breast). Put plainly: MTT antiproliferative assay, 72 h. To be noted: Homo sapiens, MDA-MB-231, 72 h, read-out: IC50 values. Summed up: (§1)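 Human cancer cell lines (breast MDA-MB-231 and MCF-7, ovarian A2780, colorectal Caco-2 and HT-29) exposed to test compound for 72 h. Growth measured by MTT assay. IC50 values reported as mean ± SDM, n = 3.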
(Formazan colour is commonly taken as a measure of viable cells.)

In experiment [2] the test system is MCF-7 (Breast). Put plainly: MTT antiproliferative assay, 72 h. To be noted: Homo sapiens, MCF7, 72 h, read-out: IC50 values. Summed up: as §1
The test system of experiment [3] is A2780 (Ovary). The experiment in a line: MTT antiproliferative assay, 72 h. The following applies: Homo sapiens, A2780, 72 h, read-out: IC50 values. Summed up: as §1
Experiment [4] relates to Caco-2 (Colon). Put plainly: MTT antiproliferative assay, 72 h. The following applies: Homo sapiens, Caco-2, 72 h, read-out: IC50 values. Put shortly:
as §1

Experiment [5] has as its system HT-29 (Colon). Put plainly: MTT antiproliferative assay, 72 h. To be noted: Homo sapiens, HT-29, 72 h, read-out: IC50 values. Put shortly: as §1
For experiment [6], the system named is MRC-5 (Normal lung). The experiment in a line: MTT antiproliferative assay, 72 h. The following applies: Homo sapiens, MRC5, 72 h, read-out: IC50 values.
The test system of experiment [7] is panel of breast, ovarian and colorectal cancer cells. Put plainly: antiproliferative activity in the panel of cell lines. To be noted: read-out: IC50 values in this screen. Summed up: as §1

By IC50 is commonly meant the midpoint of a concentration-inhibition curve.

As for `CC(=O)N(O)CCCCCNC(=O)CCC(=O)N(O)CCCCCNC(=O)CCC(=O)N(O)CCCCCN` [DFO, desferrioxamine], the IC50 in experiment [1] was determined as 5.8 ± 0.4 µM; in experiment [2], 21 ± 2 µM; in experiment [3], 3.83 ± 0.02 µM; in experiment [4], 3.7 ± 0.3 µM; in experiment [5], 2.4 ± 0.1 µM; in experiment [6] it was 9 ± 1 µM. For the same compound, the IC50 in experiment [7] fell in the range of 2 to 20 µM.
